Results reported in ChEMBL document CHEMBL1770105, “Discovery and evaluation of pyrazolo[1,5-a]pyrimidines as neuropeptide Y1 receptor antagonists” (Bioorg Med Chem Lett, 2011).
Blank lines part the entries; values can stand above or below the compound they belong to. Active and inactive are the calls of the source. No cut-off for these calls is given here.

Tests used:
[1] = Selectivity ratio of NPY Y1 receptor over CRHR
[2] = molecular target: T1, Corticotropin-releasing factor receptor 1 (Homo sapiens, UniProt P34998); assay: Binding affinity to CRHR
T1 sequence (P34998 whole entry): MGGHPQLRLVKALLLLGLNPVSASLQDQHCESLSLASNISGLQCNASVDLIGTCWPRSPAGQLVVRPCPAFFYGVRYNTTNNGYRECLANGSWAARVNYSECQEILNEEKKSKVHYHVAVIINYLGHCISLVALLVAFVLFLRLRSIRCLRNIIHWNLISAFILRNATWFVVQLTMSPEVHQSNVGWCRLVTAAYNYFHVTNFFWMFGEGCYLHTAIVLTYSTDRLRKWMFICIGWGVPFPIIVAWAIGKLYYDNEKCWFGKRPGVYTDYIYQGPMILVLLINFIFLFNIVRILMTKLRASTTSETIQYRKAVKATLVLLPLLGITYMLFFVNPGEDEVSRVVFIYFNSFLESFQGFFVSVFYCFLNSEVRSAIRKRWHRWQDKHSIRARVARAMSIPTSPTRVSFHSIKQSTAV

[3] = molecular target: T2, Neuropeptide Y receptor type 1 (Homo sapiens, UniProt P25929); assay: Displacement of [125I]-PYY from human recombinant NPY Y1 receptor overexpressed in membrane of Sf9 cells
T2 sequence (P25929 whole entry): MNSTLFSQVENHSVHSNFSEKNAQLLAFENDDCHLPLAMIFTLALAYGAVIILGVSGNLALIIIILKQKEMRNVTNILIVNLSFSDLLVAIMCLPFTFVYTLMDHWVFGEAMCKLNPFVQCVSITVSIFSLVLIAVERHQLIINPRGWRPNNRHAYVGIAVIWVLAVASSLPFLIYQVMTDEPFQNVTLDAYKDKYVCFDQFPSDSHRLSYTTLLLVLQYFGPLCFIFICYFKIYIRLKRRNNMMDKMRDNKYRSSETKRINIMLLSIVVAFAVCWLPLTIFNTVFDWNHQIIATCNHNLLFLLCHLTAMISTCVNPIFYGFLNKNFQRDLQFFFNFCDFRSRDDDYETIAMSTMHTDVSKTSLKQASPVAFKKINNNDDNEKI
Method in brief: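 Human Y1 receptor: 125I-PYY displacement on Sf9 membranes overexpressing recombinant hY1R. Ki values are single determinations run in triplicate.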

[4] = Ratio of fraction unbound drug level in brain to plasma in Mdr1a/1b knockout mouse to FVB mouse at 5 mg.kg, sc after 0.5 hrs; type: ADME, organism-based
Method in brief: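 Brain and plasma levels measured in Mdr1a/1b knockout and wild-type FVB mice 0.5 h after a 5 mg/kg sc dose. Brain/plasma ratios calculated from unbound fractions, measured by equilibrium dialysis of brain homogenate and plasma. Result expressed as knockout B/P over FVB B/P.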

[5] = molecular target: T2, Neuropeptide Y receptor type 1; assay: Antagonist activity at NPY Y1 receptor in human SK-N-MC cells assessed as inhibition of NPY-induced calcium mobilization by FLIPR assay; type: functional, cell-based
Method in brief: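 SK-N-MC neuroblastoma cells plated at 25,000/well 4 days ahead, loaded with Fluo-3 for 1 h in 5% CO2, washed and resuspended in assay buffer (5 mM KCl, 115 mM NaCl, 0.96 mM NaH2PO4, 1 mM MgSO4, 2 mM CaCl2, 5 mM D-glucose) containing test compound.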

[6] = Plasma clearance in Sprague-Dawley rat at 1 mg/kg, iv and 3 mg/kg, po; type: ADME, organism-based
Method in brief: (§1)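 Overnight-fasted, jugular-vein-cannulated SD rats (water ad libitum) dosed by oral gavage (3 mg/kg in 0.5% methyl cellulose, 2 mL/kg, n = 2) or iv via the jugular vein (1.0 mg/kg in 50% PEG, 1 mL/kg, n = 2).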

[7] = Fraction unbound in Sprague-Dawley rat plasma at 1 mg/kg, iv and 3 mg/kg, po; type: ADME, organism-based
[8] = tested on: Rattus norvegicus; assay: Unbound plasma clearance in Sprague-Dawley rat 1 mg/kg, iv and 3 mg/kg, po; type: ADME, organism-based; conditions: in vivo
[9] = tested on: Rattus norvegicus; assay: Antihypertensive activity in Sprague-Dawley rat assessed as inhibition of NPY-induced increase in arterial pressure at 3 mg/kg, iv; type: functional; conditions: Artery
Method in brief: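 Overnight-fasted SD rats anesthetized with inactin (100 mg/kg ip), tracheal and femoral arterial/venous cannulae, on a heated pad. Arterial pressure and heart rate recorded every 5 s. NPY given as iv bolus every 15 min. After the third NPY bolus, compound given iv at 3 mg/kg in saline (1 mL/kg), followed by three further NPY injections.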

[10] = Half life in Sprague-Dawley rat at 1 mg/kg, iv and 3 mg/kg, po; type: ADME, organism-based; conditions: in vivo; method in brief: as §1
[11] = Oral bioavailability in Sprague-Dawley rat at 3 mg/kg; type: ADME, organism-based; conditions: in vivo; method in brief: as §1
[12] = Ratio of fraction unbound drug level in brain to plasma in Sprague-Dawley rat; type: ADME, cell-free
Method in brief: (§2)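 Brain-to-plasma ratios calculated from unbound fractions. Unbound fraction in brain homogenate and whole plasma of rats or mice measured by equilibrium dialysis.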

[13] = Ratio of fraction unbound drug level in brain to plasma in FVB mouse; type: ADME, cell-free; method in brief: as §2
[14] = tested on: Rattus norvegicus; assay: Antiobesity activity in Sprague-Dawley rat assessed as reduction of NPY-induced food intake at 120 ug, icv after 4 hrs; type: functional, organism-based
Method in brief: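 SD rats with icv cannulae, fed powdered chow ad libitum. Between 10 and 11 am in the light cycle, compound or propylene glycol vehicle co-infused icv with NPY in sterile water over 1 min. Food intake measured over the next 4 h. Crossover design, two treatments 2 days apart.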

[15] = tested on: Rattus norvegicus; assay: Antiobesity activity in overnight fasted Sprague-Dawley rat assessed as decrease in food intake at 40 mg/kg, po followed by food re-feeding after 2 hrs post compound dose measured upto 2 hrs post re-feeding relative to control; type: functional; set-up: scale not given: the % may be the effect or the level left
Method in brief: (§3)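 SD rats housed singly with powdered chow and water, fasted overnight, then dosed po at 40 mg/kg or vehicle (0.5% methyl cellulose in water). Pre-weighed food returned 2 or 4 h post-dose. Intake recorded 2 and 4 h after food was restored, relative to vehicle controls.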

[16] = tested on: Rattus norvegicus; assay: Antiobesity activity in overnight fasted Sprague-Dawley rat assessed as decrease in food intake at 40 mg/kg, po followed by food re-feeding after 4 hrs post compound dose measured up to 2 to 4 hrs post re-feeding; type: functional, organism-based; set-up: dose 40 mg/kg; method in brief: as §3
[17] = tested on: Rattus norvegicus; assay: Neurotoxicity in Sprague-Dawley rat assessed as change in locomotor activity at 40 mg/kg, po; type: toxicity, organism-based; set-up: dose 40 mg/kg, route oral; conditions: in vivo
[18] = tested on: Rattus norvegicus; assay: Antiobesity activity in Wistar rat assessed as decrease in nocturnal food intake at 40 mg/kg, po measured every 10 mins for 18 hrs post-dose; type: functional, organism-based; set-up: dose 40 mg/kg
Method in brief: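 Wistar rats acclimated to a continuous food-intake monitoring system. Dosed po at 40 mg/kg or vehicle 30 min before the dark cycle. Intake logged every 10 min for 18 h post-dose. Compared with time-matched vehicle by two-tailed unpaired t-test.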

[19] = tested on: Rattus norvegicus; assay: Neurotoxicity in Wistar rat assessed as change in locomotor activity at 40 mg/kg, po; type: toxicity, organism-based; set-up: dose 40 mg/kg, route oral; conditions: in vivo
[20] = tested on: Plasma; assay: Unbound plasma concentration in Sprague-Dawley rat at 40 mg/kg, po after 2 hrs; type: ADME, organism-based; set-up: dose 40 mg/kg, route oral; conditions: in vivo
[21] = molecular target: T3, Neuropeptide Y receptor type 2 (Homo sapiens, UniProt P49146); assay: Binding affinity to human NPY Y2 receptor
T3 sequence (P49146 whole entry): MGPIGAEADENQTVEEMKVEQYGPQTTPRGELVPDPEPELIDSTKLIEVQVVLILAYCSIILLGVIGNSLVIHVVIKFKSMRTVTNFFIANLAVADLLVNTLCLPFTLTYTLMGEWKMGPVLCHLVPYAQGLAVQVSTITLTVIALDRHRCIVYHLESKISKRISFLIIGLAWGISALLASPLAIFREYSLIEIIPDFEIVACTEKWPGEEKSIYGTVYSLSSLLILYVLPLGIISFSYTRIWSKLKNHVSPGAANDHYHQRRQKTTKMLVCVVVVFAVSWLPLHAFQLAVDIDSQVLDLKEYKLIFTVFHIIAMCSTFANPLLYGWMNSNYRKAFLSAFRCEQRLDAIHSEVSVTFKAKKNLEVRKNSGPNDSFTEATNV

[22] = molecular target: T4, Neuropeptide Y receptor type 5 (Homo sapiens, UniProt Q15761); assay: Binding affinity to human NPY Y5 receptor
T4 sequence (Q15761 whole entry): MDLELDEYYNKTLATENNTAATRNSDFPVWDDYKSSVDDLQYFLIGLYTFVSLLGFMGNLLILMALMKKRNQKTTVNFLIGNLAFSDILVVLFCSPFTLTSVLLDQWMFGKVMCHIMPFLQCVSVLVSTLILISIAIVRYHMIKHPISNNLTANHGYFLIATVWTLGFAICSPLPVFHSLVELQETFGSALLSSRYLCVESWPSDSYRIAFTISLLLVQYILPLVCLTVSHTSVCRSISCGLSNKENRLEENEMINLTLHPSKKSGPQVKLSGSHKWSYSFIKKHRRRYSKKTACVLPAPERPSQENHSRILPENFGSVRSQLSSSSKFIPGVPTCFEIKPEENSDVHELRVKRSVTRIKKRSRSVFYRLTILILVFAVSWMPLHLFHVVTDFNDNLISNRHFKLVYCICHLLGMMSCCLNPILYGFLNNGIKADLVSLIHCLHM

[23] = molecular target: T5, Corticotropin-releasing factor receptor 1 (Homo sapiens) (UniProt P34998); assay: Binding affinity to CRHR at 10 uM
T5 sequence (whole entry): T1 sequence (P34998 whole entry)

[24] = tested on: Rattus norvegicus; assay: Antiobesity activity in overnight fasted Sprague-Dawley rat assessed as decrease in food intake at 40 mg/kg, po followed by food re-feeding after 2 hrs post compound dose measured up to 4 hrs post re-feeding relative to control; type: functional; set-up: scale not given: the % may be the effect or the level left; method in brief: as §3
[25] = Drug level in Sprague-Dawley rat cerebral spinal fluid at 40 mg/kg, po after 2 hrs; type: ADME, organism-based; set-up: dose 40 mg/kg, route oral; conditions: cerebrospinal fluid, read-out: Drug uptake
Method in brief: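 Rats dosed 40 mg/kg po were anesthetized with metofane at 2 h post-dose (n = 2). CSF drawn from the cisterna magna with a 26-gauge needle.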

[26] = Drug level in Sprague-Dawley rat brain interstitial fluid at 40 mg/kg, po after 2 hrs; type: ADME, organism-based; set-up: dose 40 mg/kg, route oral; conditions: read-out: Drug uptake
Method in brief: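 Rats dosed 40 mg/kg po. Interstitial fluid collected at 2 h from the paraventricular nucleus with microdialysis probes.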

[27] = molecular target: T6, Neuropeptide Y receptor type 1 (Rattus norvegicus, UniProt P21555); assay: Displacement of [125I]PYY from rat recombinant NPY Y1 receptor overexpressed in membrane of Sf9 cells
T6 sequence (P21555 whole entry): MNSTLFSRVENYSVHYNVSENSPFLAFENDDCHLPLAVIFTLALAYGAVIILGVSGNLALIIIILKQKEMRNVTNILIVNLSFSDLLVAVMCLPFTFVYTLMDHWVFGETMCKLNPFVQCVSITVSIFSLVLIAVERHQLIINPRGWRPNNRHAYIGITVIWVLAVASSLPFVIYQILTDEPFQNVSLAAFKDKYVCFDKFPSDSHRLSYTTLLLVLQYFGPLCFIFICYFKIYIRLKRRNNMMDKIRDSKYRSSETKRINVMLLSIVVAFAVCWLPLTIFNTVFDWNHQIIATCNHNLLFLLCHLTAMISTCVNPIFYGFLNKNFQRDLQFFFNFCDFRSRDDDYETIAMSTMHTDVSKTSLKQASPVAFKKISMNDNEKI

SMILES: CCN(CCN)c1nc(C)nc2c1c1ccccc1n2-c1c(C)cc(C)cc1C
Ratio [1]: 29 | Ki [2]: 4.47 µM

SMILES: COc1ccc(CCNCCNc2cc(C)nc3c(-c4c(C)cc(C)cc4C)c(C)nn23)cc1
Ki [3]: 29 nM

SMILES: COc1cc(Cl)c(-c2c(C)nn3c(NCCNC4CCCCC4F)cc(C)nc23)c(Cl)c1 (mixture of isomers)
Ki [3]: 5 nM | Knockout-to-FVB ratio of unbound brain/plasma ratio [4]: 8

SMILES: Cc1cc(C)c(-c2c(C)nn3c(NCCN)cc(C)nc23)c(C)c1
Ki [3]: 2300 nM | Ki [2]: > 10 µM

SMILES: Cc1cc(NCCNC2CCOCC2)n2nc(C)c(-c3c(Cl)cccc3Cl)c2n1
Ki [3]: 7 nM

The next lines start with results.

Ki [3]: 141 nM | Knockout-to-FVB ratio of unbound brain/plasma ratio [4]: 4
SMILES: COc1cc(Cl)c(-c2c(C)nn3c(NCC(C)(C)NC4CCOCC4)cc(C)nc23)c(Cl)c1

Ki [3]: 1 nM | IC50 [5]: 7 nM | clearance [6]: 45 mL/min/kg | fraction unbound [7]: 0.059 | CL [8]: 763 mL/min/kg | half-life [10]: 72 min | bioavailability [11]: 13% | BPR [12]: 0.13 | BPR [13]: 0.1 | Knockout-to-FVB ratio of unbound brain/plasma ratio [4]: 9 | Cp [20]: 95 nM | IC50 [21]: > 10 µM | IC50 [22]: > 10 µM | inhibition [23]: < 50% | concentration at 2 h [25]: 26 nM | concentration at 2 h [26]: 17 nM | Ki [27]: 3.5 nM
SMILES: COc1cc(Cl)c(-c2c(C)nn3c(NCCNC4CCOCC4)cc(C)nc23)c(Cl)c1
inhibition in vivo at 3 mg/kg [9]: 92% | Activity [14]: Active | Activity [15]: 12% | Activity [16]: inactive | Activity [17]: Non-toxic | Activity [18]: Active | Activity [19]: Non-toxic | Activity [24]: 12%
